# In ChEMBL document CHEMBL2086261, “A focused sulfated glycoconjugate Ugi library for probing heparan sulfate-binding angiogenic growth factors” (Bioorg Med Chem Lett, 2012):
# Molecular target: T1, Vascular endothelial growth factor A, long form (Homo sapiens, UniProt P15692)
# T1 sequence (P15692 whole entry): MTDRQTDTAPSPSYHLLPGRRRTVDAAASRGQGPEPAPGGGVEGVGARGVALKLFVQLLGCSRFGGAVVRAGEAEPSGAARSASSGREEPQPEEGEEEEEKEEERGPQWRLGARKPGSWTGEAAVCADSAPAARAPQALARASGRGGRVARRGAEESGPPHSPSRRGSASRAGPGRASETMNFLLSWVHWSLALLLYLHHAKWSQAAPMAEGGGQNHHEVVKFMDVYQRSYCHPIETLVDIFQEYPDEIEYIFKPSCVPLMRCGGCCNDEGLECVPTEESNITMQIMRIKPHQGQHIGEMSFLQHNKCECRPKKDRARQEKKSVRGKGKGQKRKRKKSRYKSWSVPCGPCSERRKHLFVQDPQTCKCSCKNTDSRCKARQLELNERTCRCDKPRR
# Test: Binding affinity to VEGF by surface plasmon resonance-based solution affinity assay
# Summary of the method: (§1)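 Dissociation constants (Kd) for ligand binding to FGF-1, FGF-2 and VEGF were determined by an SPR solution affinity assay. Some entries come from a single measurement only.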
row,Kd,Structure (SMILES)
1,1000 µM,CCCCC1CCC(N(CC(=O)NC[C@H]2O[C@H](OC)[C@@H](OS(=O)(=O)O)[C@@H](OS(=O)(=O)O)[C@@H]2OS(=O)(=O)O)C(C)=O)CC1 (some centres undefined)
2,45.3 µM,CO[C@H]1O[C@H](CNC(=O)CNC(=O)Cc2cccc(Cl)c2)[C@@H](OS(=O)(=O)O)[C@H](OS(=O)(=O)O)[C@@H]1OS(=O)(=O)O
3,596 µM,CCN(CC(=O)NC[C@H]1O[C@H](OC)[C@@H](OS(=O)(=O)O)[C@@H](OS(=O)(=O)O)[C@@H]1OS(=O)(=O)O)C(=O)CCc1ccccc1
4,207 µM,CCN(CC(=O)NC[C@H]1O[C@H](OC)[C@@H](OS(=O)(=O)O)[C@@H](OS(=O)(=O)O)[C@@H]1OS(=O)(=O)O)C(=O)CCC(=O)O
5,1700 µM,CO[C@H]1O[C@H](CNC(=O)CN(C(C)=O)C2CCCCC2)[C@@H](OS(=O)(=O)O)[C@H](OS(=O)(=O)O)[C@@H]1OS(=O)(=O)O
6,3000 µM,CO[C@H]1O[C@H](CNC(=O)CN(C(C)=O)C2CCCCCC2)[C@@H](OS(=O)(=O)O)[C@H](OS(=O)(=O)O)[C@@H]1OS(=O)(=O)O
7,81 µM,CCN(CC(=O)NC[C@H]1O[C@H](OC)[C@@H](OS(=O)(=O)O)[C@@H](OS(=O)(=O)O)[C@@H]1OS(=O)(=O)O)C(=O)CCCc1ccccc1
8,76.6 µM,CC(=O)N(CC(=O)NCCO[C@H]1O[C@H](COS(=O)(=O)O)[C@@H](OS(=O)(=O)O)[C@H](OS(=O)(=O)O)[C@@H]1OS(=O)(=O)O)Cc1ccccc1
9,81 µM,CCN(CC(=O)NCCO[C@H]1O[C@H](COS(=O)(=O)O)[C@@H](OS(=O)(=O)O)[C@H](OS(=O)(=O)O)[C@@H]1OS(=O)(=O)O)C(=O)CCCCC(=O)O
10,40 µM,CCN(CC(=O)NCCO[C@H]1O[C@H](COS(=O)(=O)O)[C@@H](OS(=O)(=O)O)[C@H](OS(=O)(=O)O)[C@@H]1OS(=O)(=O)O)C(=O)CCC(=O)O
11,29 µM,CC(=O)N(CCc1ccccc1)CC(=O)NCCO[C@H]1O[C@H](COS(=O)(=O)O)[C@@H](OS(=O)(=O)O)[C@H](OS(=O)(=O)O)[C@@H]1OS(=O)(=O)O
12,280 µM,CO[C@H]1O[C@H](CNC(=O)CN(CCOS(=O)(=O)O)C(C)=O)[C@@H](OS(=O)(=O)O)[C@H](OS(=O)(=O)O)[C@@H]1OS(=O)(=O)O

# Molecular target: Fibroblast growth factor 1 (Homo sapiens, UniProt P05230)
# Sequence (P05230 whole entry): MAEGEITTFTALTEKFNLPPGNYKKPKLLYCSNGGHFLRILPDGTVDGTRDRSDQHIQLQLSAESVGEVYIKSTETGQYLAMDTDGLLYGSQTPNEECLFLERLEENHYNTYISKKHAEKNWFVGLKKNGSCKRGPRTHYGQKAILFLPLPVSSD
# Test: Binding affinity to FGF1 by surface plasmon resonance-based solution affinity assay
# Summary of the method: as §1
row,Kd,Structure (SMILES)
1,243 µM,CCCCC1CCC(N(CC(=O)NC[C@H]2O[C@H](OC)[C@@H](OS(=O)(=O)O)[C@@H](OS(=O)(=O)O)[C@@H]2OS(=O)(=O)O)C(C)=O)CC1 (some centres undefined)
2,37 µM,CO[C@H]1O[C@H](CNC(=O)CNC(=O)Cc2cccc(Cl)c2)[C@@H](OS(=O)(=O)O)[C@H](OS(=O)(=O)O)[C@@H]1OS(=O)(=O)O
3,338 µM,CCN(CC(=O)NC[C@H]1O[C@H](OC)[C@@H](OS(=O)(=O)O)[C@@H](OS(=O)(=O)O)[C@@H]1OS(=O)(=O)O)C(=O)CCC(=O)O
4,310 µM,CO[C@H]1O[C@H](CNC(=O)CN(C(C)=O)C2CCCCC2)[C@@H](OS(=O)(=O)O)[C@H](OS(=O)(=O)O)[C@@H]1OS(=O)(=O)O
5,370 µM,CO[C@H]1O[C@H](CNC(=O)CN(C(C)=O)C2CCCCCC2)[C@@H](OS(=O)(=O)O)[C@H](OS(=O)(=O)O)[C@@H]1OS(=O)(=O)O
6,500 µM,CCN(CC(=O)NC[C@H]1O[C@H](OC)[C@@H](OS(=O)(=O)O)[C@@H](OS(=O)(=O)O)[C@@H]1OS(=O)(=O)O)C(=O)CCCc1ccccc1
7,25 µM,CC(=O)N(CC(=O)NCCO[C@H]1O[C@H](COS(=O)(=O)O)[C@@H](OS(=O)(=O)O)[C@H](OS(=O)(=O)O)[C@@H]1OS(=O)(=O)O)Cc1ccccc1
8,44 µM,CCN(CC(=O)NCCO[C@H]1O[C@H](COS(=O)(=O)O)[C@@H](OS(=O)(=O)O)[C@H](OS(=O)(=O)O)[C@@H]1OS(=O)(=O)O)C(=O)CCCCC(=O)O
9,43 µM,CCN(CC(=O)NCCO[C@H]1O[C@H](COS(=O)(=O)O)[C@@H](OS(=O)(=O)O)[C@H](OS(=O)(=O)O)[C@@H]1OS(=O)(=O)O)C(=O)CCC(=O)O
10,11.8 µM,CC(=O)N(CCc1ccccc1)CC(=O)NCCO[C@H]1O[C@H](COS(=O)(=O)O)[C@@H](OS(=O)(=O)O)[C@H](OS(=O)(=O)O)[C@@H]1OS(=O)(=O)O
11,95 µM,CO[C@H]1O[C@H](CNC(=O)CN(CCOS(=O)(=O)O)C(C)=O)[C@@H](OS(=O)(=O)O)[C@H](OS(=O)(=O)O)[C@@H]1OS(=O)(=O)O

# Molecular target: Fibroblast growth factor 2 (Homo sapiens, UniProt P09038)
# Sequence (P09038 143-288 limits assumed): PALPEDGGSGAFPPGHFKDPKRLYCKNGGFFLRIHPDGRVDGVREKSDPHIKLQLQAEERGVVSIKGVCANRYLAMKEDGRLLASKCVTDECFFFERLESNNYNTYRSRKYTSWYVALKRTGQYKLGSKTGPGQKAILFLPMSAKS
# Test: Binding affinity to FGF2 by surface plasmon resonance-based solution affinity assay
# Summary of the method: as §1
row,Kd,Structure (SMILES)
1,540 µM,CCCCC1CCC(N(CC(=O)NC[C@H]2O[C@H](OC)[C@@H](OS(=O)(=O)O)[C@@H](OS(=O)(=O)O)[C@@H]2OS(=O)(=O)O)C(C)=O)CC1 (some centres undefined)
2,430 µM,CO[C@H]1O[C@H](CNC(=O)CNC(=O)Cc2cccc(Cl)c2)[C@@H](OS(=O)(=O)O)[C@H](OS(=O)(=O)O)[C@@H]1OS(=O)(=O)O
3,291 µM,CCN(CC(=O)NC[C@H]1O[C@H](OC)[C@@H](OS(=O)(=O)O)[C@@H](OS(=O)(=O)O)[C@@H]1OS(=O)(=O)O)C(=O)CCC(=O)O
4,413 µM,CO[C@H]1O[C@H](CNC(=O)CN(C(C)=O)C2CCCCC2)[C@@H](OS(=O)(=O)O)[C@H](OS(=O)(=O)O)[C@@H]1OS(=O)(=O)O
5,410 µM,CO[C@H]1O[C@H](CNC(=O)CN(C(C)=O)C2CCCCCC2)[C@@H](OS(=O)(=O)O)[C@H](OS(=O)(=O)O)[C@@H]1OS(=O)(=O)O
6,400 µM,CCN(CC(=O)NC[C@H]1O[C@H](OC)[C@@H](OS(=O)(=O)O)[C@@H](OS(=O)(=O)O)[C@@H]1OS(=O)(=O)O)C(=O)CCCc1ccccc1
7,287 µM,CC(=O)N(CC(=O)NCCO[C@H]1O[C@H](COS(=O)(=O)O)[C@@H](OS(=O)(=O)O)[C@H](OS(=O)(=O)O)[C@@H]1OS(=O)(=O)O)Cc1ccccc1
8,188 µM,CCN(CC(=O)NCCO[C@H]1O[C@H](COS(=O)(=O)O)[C@@H](OS(=O)(=O)O)[C@H](OS(=O)(=O)O)[C@@H]1OS(=O)(=O)O)C(=O)CCCCC(=O)O
9,122 µM,CCN(CC(=O)NCCO[C@H]1O[C@H](COS(=O)(=O)O)[C@@H](OS(=O)(=O)O)[C@H](OS(=O)(=O)O)[C@@H]1OS(=O)(=O)O)C(=O)CCC(=O)O
10,113 µM,CC(=O)N(CCc1ccccc1)CC(=O)NCCO[C@H]1O[C@H](COS(=O)(=O)O)[C@@H](OS(=O)(=O)O)[C@H](OS(=O)(=O)O)[C@@H]1OS(=O)(=O)O
11,240 µM,CO[C@H]1O[C@H](CNC(=O)CN(CCOS(=O)(=O)O)C(C)=O)[C@@H](OS(=O)(=O)O)[C@H](OS(=O)(=O)O)[C@@H]1OS(=O)(=O)O
